TAAR1 antagonist – human TAAR1 antagonism; CHO RD-HGA16 TAAR1, Fluo-8 calcium fluorescence, antagonist; inhibition, % at 3 µM; hit rate 1.5% among 360,000;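 active = inhibition above a per-plate cutoff, the mean inhibition of test compounds on that plate plus 3 SD, cut at about 49% in these data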
Target sequence (Q96RJ0 whole entry, looked up): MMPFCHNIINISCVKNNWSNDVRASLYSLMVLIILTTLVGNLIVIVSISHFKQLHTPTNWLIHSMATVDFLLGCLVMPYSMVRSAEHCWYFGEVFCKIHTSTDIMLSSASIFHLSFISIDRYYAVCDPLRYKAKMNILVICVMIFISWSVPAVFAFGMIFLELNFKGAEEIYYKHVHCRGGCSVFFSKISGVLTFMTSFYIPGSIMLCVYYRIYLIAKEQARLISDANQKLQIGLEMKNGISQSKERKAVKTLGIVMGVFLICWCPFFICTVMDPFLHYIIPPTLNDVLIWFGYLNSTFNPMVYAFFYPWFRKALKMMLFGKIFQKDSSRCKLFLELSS
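Test system: CHO RD-HGA16 cells bearing hTAAR1 | Reagent: β-PEA, EC80 | Compound dosing: 3 µM, single point | Schedule: Dye loading 75 min at 37 °C, then 30 min room temperature | Signal: Calcium fluorescence with Fluo-8 | Evaluation: Percent inhibition of PEA-evoked calcium signal, max/basal emission ratio | Control set: DMSO-only wells and EC80 β-PEA-stimulated wells | Repeats: Singlicate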
OX1R antag-1 – antagonists of human orexin 1 receptor (OX1R) | OX1R-expressing cells, FRET antagonist read-out | inhibition, % at 6.6 µM | hit rate 1.8% among 330,000 | AID 485270; in the data active = inhibition mostly above about 38%, no sharp cut-off; inactive = mostly below about 40%
Target sequence (O43613 whole entry, looked up): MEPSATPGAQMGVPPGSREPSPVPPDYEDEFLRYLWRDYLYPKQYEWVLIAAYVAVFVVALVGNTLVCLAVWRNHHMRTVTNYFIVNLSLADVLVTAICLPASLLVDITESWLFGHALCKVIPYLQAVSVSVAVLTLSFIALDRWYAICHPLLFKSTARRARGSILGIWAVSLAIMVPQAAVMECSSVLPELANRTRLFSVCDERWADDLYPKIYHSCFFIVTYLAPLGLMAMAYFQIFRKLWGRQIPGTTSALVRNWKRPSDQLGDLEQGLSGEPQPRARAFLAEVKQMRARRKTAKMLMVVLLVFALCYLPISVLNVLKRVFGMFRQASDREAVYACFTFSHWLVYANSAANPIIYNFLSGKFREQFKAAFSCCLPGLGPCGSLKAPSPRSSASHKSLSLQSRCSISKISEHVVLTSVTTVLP
OX1R antag-2 – human HCRTR1 antagonism | CHO/OX1R cells, Fluo-8 calcium fluorescence, orexin A | hit rate 0.43% among 330,000 | AID 434989 | inhibition, % at 5 µM | O43613;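 active = inhibition above its plate's threshold, mean inhibition of all tested compounds on the plate plus 3 SD, cut at about 37% in these data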
TAAR1 agonist – human TAAR1 agonism; CHO RD-HGA16 TAAR1, Fluo-8 calcium fluorescence; vehicle wells 0%, saturating PEA agonist 100%; activation, % at 3 µM; hit rate 0.99% among 360,000; AID 624467;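 active = activation above the mean activation of all test compounds in the run plus 3 SD, cut at about 38% in these data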
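test system = CHO RD-HGA16 cells carrying human TAAR1 plus Gα16 | schedule = 17-24 h seeding, 75 min 37 °C dye, 30 min RT | compound dosing = 3 µM single concentration | control set = DMSO and PEA EC100 | replicates = n 1 | signal = Fluo-8 fluorescence, 5 s baseline then 140 s kinetic read | measure = percent activation vs PEA EC100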
CHO parental Ca – counter-screen for OX1R antagonists: effect in parental CHO cells; parental CHO-K1, ATP-induced calcium, Fluo-8 fluorescence; inhibition, % at 5.6 µM; hit rate 0.63% among 330,000; AID 463079;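 active = inhibition above that plate's mean sample inhibition plus 3 SD, cut at about 26% in these data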
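test system = CHO parental line | reagent = ATP stimulus | measured by = intracellular calcium via Fluo-8 no-wash fluorescent dye | control set = ATP and no-ATP DMSO wells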
Large screens that a line does not name were inactive. Most compounds without a hit are left out; they make up all but 3.9% or so of the library.

O=C(COc1ccc(S(=O)(=O)N2CCOCC2)cc1Cl)NCc1ccc2c(c1)OCO2	none (no result: OX1R antag-1, OX1R antag-2, CHO parental Ca)
CCOc1ccc(-c2nnc(SCC(=O)Nc3ccc4c(c3)c3ccccc3n4CC)n2N)cc1	none
O=C(Nc1ccc(Br)cc1)c1ccc(F)c(S(=O)(=O)NCc2cccs2)c1	OX1R antag-1 94, OX1R antag-2 55
CC(C)=CCC[C@H](C)C[C@@H]1CC2=C(C(=O)OC(C)(C)O2)[C@@H](c2ccc(F)cc2)O1	none (no result: OX1R antag-1, OX1R antag-2, CHO parental Ca)
C[C@@H]1COc2cccc(N3CCCC3)c2S(=O)(=O)N1	none (no result: OX1R antag-1, OX1R antag-2, CHO parental Ca)
O=C(N/N=C/c1ccc(Cl)c([N+](=O)[O-])c1)C1CC1	OX1R antag-1 59
CCCCNC(=O)C1(C)CCCCN1C(=O)c1ccc(OC)c(C(F)(F)F)c1 (centres undefined)	none (no result: OX1R antag-1, OX1R antag-2, CHO parental Ca)
COc1ccccc1OCC(=O)N/N=C(\C)c1ccc2ccccc2c1	none (no result: OX1R antag-1, OX1R antag-2, CHO parental Ca)
CN(c1ccccc1)S(=O)(=O)c1cccc(NC(=O)CCNC(=O)c2ccccc2)c1	TAAR1 antagonist 54
O=[N+]([O-])c1ccc(Cl)c(S(=O)(=O)/N=C(/c2ccccc2)N2CCOCC2)c1	OX1R antag-1 51.3
O=C(Nc1ccc2c(c1)OCCO2)C1CCCN1S(=O)(=O)c1cccc2cccnc12 (centres undefined)	none
CCCS(=O)(=O)NC(=O)C1(C)CCN(C(=O)c2ccccc2OC(C)=O)C1 (centres undefined)	none (no result: OX1R antag-1, OX1R antag-2, CHO parental Ca)
Cc1c(C(=O)Nc2ccc3c(c2)OCO3)oc2ccccc12	OX1R antag-1 72.9
Cc1ccc(S(=O)(=O)N(C)/N=C/c2ccc(C(=O)O)cc2)cc1	none
COc1ccc(O)c(CNn2c(-c3ccc(Br)cc3)nc3ccccc3c2=O)c1	OX1R antag-1 44
CC1(C(=O)NCc2ccccc2Br)CCN1C(=O)CCc1ccc(Cl)cc1Cl (centres undefined)	none (no result: OX1R antag-1, OX1R antag-2, CHO parental Ca)
c1csc(-c2nc(NCC3CCCO3)c3ccccc3n2)c1 (centres undefined)	OX1R antag-1 68
COc1ccc(Nc2ccc(N3C(=O)CC(C)C3=O)cc2[N+](=O)[O-])cc1OC (centres undefined)	OX1R antag-1 40.1
CC(=O)Oc1ccc(/C=N/NC(=O)c2ccc(N(C)S(=O)(=O)c3ccccc3)cc2)cc1	TAAR1 antagonist 55.3
CCC(=O)Nc1ccc(S(=O)(=O)NCc2ccco2)cc1	none
Cc1cc(N2CCNC[C@@H]2C)ccc1N1CCS(=O)(=O)CC1	none (no result: OX1R antag-1, OX1R antag-2, CHO parental Ca)
CC(=O)Oc1c(I)cc(I)cc1C(=O)Nc1ccc(Cl)cc1	OX1R antag-1 80, CHO parental Ca 58
Cc1ccc(CNC(=O)CSc2ccc(-c3cccs3)nn2)cc1	OX1R antag-1 51
CCN1C(=O)/C(=C/C=C2/SCCN2C)SC1=S	TAAR1 agonist 38.9
C[C@@H](NC(=O)c1nc[nH]c1C(=O)NCCCCCNC(=O)OC(C)(C)C)c1ccccc1	none
COC(=O)[C@@H](Cc1ccccc1)N[C@H](/C=C/c1ccccc1)[C@@H](O)Cc1ccccc1	none (no result: OX1R antag-1, OX1R antag-2, CHO parental Ca)
CC1CCN(S(=O)(=O)c2ccc(C(=O)NCc3ccc4c(c3)OCO4)cc2)CC1	TAAR1 antagonist 58
CCc1nnc(N2C(=O)c3cccc4cccc(c34)C2=O)s1	OX1R antag-1 70.8
COc1ccccc1C1(O)CCN(CC(=O)Nc2nc(-c3ccccc3)cs2)CC1	TAAR1 antagonist 53.0
Cc1[nH]c2ccccc2c1CN1CCC(Cc2ccccc2)CC1	TAAR1 agonist 41
CCOC(=O)C1=C(C(=O)OCC)C2N(Cc3ccc(C#N)cc3)c3ccccc3[C@@]23C[C@@H](C(=O)OC)N(S(=O)(=O)c2cccs2)C3=N1 (some centres undefined)	none (no result: OX1R antag-1, OX1R antag-2, CHO parental Ca)
CCN(CC(=O)Nc1ccc(NC(C)=O)cc1)C(=O)c1cc(-c2ccccc2)nn1-c1ccccc1	none
Cc1nc(-c2cccc(NC(=O)c3cccc(S(=O)(=O)N4CCCC4)c3)c2)cs1	TAAR1 antagonist 53
COc1cc2oc(=O)cc(-c3ccc(-c4ccc(CO)cc4)cc3)c2c(OC)c1OC	none
Cc1nnc(SCc2nc3scc(-c4ccccc4)c3c(=O)[nH]2)s1	none
Cc1nnc(SCC(=O)c2ccc(Cl)cc2)n(N)c1=O	OX1R antag-1 50
CCN=C(Nc1ccc2c(c1)OCO2)SC1CC(=O)N(c2ccc(OC)cc2)C1=O (centres undefined)	TAAR1 antagonist 50
C#CC(=O)CC1(CN(Cc2ccccc2)C(=O)OC(C)(C)C)CCCCC1	none (no result: OX1R antag-1, OX1R antag-2, CHO parental Ca)
C[C@H]1COc2cc(N3CCOCC3)ccc2S(=O)(=O)N1	none (no result: OX1R antag-1, OX1R antag-2, CHO parental Ca)
CCOC(OCC)c1cn(Cc2ccc3c(c2)C(=O)c2ccccc2C3=O)nn1	OX1R antag-1 76.2
CCCCN(C(=O)c1ccccc1Cl)C(CC(C)C)c1nc2ccccc2[nH]1 (centres undefined)	none (no result: OX1R antag-1, OX1R antag-2, CHO parental Ca)
N#Cc1c(-c2ccccc2)nc(SCC(=O)N2c3ccccc3Sc3ccccc32)[nH]c1=O	OX1R antag-1 76
COc1cc(/C=C2/SC(=O)NC2=O)ccc1OCc1ccccc1	OX1R antag-1 54
N#Cc1c(-c2ccccc2)nc(SCC(=O)N(c2ccccc2)c2ccccc2)[nH]c1=O	none
COc1ccc(OC)c(/C=N\NC(=O)c2cc3c(ccc4ccccc43)o2)c1	OX1R antag-1 73.4
O=C(COC(=O)c1ccc(F)c([N+](=O)[O-])c1)NC(=O)NCc1ccccc1	OX1R antag-1 33
OCC1OCOC2C(CO)OCOC12 (centres undefined)	none (no result: OX1R antag-1, OX1R antag-2, CHO parental Ca)
COc1cc2c(cc1OC)C(CNC(=O)C=Cc1ccccc1)C2 (centres undefined)	none (no result: OX1R antag-1, OX1R antag-2, CHO parental Ca)
CCN(CC)c1ccc(C(=C2C=CC(=[N+](CC)CC)C=C2)c2ccc(S(=O)(=O)O)cc2S(=O)(=O)[O-])cc1	none (no result: OX1R antag-1, OX1R antag-2, CHO parental Ca)
Cc1c(-c2nc(N)nc(Nc3ccccc3F)n2)oc2ccccc12	OX1R antag-1 39
Cc1ccc(NC(=O)CSc2nnc(C)c(=O)n2N)cc1Cl	none
O=C(Nc1ccccc1)Nc1cccc2ccccc12	none
CN1/C(=C\C=Nc2ccc3ccccc3c2)C(C)(C)c2ccccc21	none (no result: TAAR1 antagonist, TAAR1 agonist)
NS(=O)(=O)c1cccc(NS(=O)(=O)c2ccc(/C=C/C(=O)OCC(=O)c3ccc(Br)cc3)cc2)c1	CHO parental Ca 25
CC(C)C[C@H]1COc2cc(N3CCOCC3)ccc2S(=O)(=O)N1	none (no result: OX1R antag-1, OX1R antag-2, CHO parental Ca)
COc1cc(OC)cc(C(=O)Nc2ccc(C(=O)Nc3ccccc3OC)cc2)c1	TAAR1 antagonist 56.5
O=C(NCc1ccccc1)c1cccc(COc2cc(Cl)ccc2Cl)c1	none
COCCNc1nc(Oc2ccc(CC(=O)OC)cc2)c2sc(-c3ccccc3)cc2n1	none (no result: OX1R antag-1, OX1R antag-2, CHO parental Ca)
O=C(Nc1cc(-c2ccccc2)nn1C1CCCCC1)c1ccc(Cl)cc1	none

Screening data deposited in PubChem BioAssay by The Scripps Research Institute Molecular Screening Center.
